As a reminder, the Ki is a dissociation constant, usually derived from enzyme kinetics or from competition with a known ligand. In general, AUC(0-t) refers to the area under the concentration-time curve up to a stated or last time point. One may read the inhibition as the drop in the measured response relative to a control, in per cent. Low readings indicate a response near the control, high ones a response far below the control. The Cmax is the maximum level reached in the sampled fluid or tissue.

Each structure is given as a SMILES string. A value given as a limit tells only on which side of the number the result lay.

This note sets out measurements from ChEMBL document CHEMBL2046373, “Discovery of a potent thiadiazole class of histamine h3 receptor antagonist for the treatment of diabetes” (ACS Med Chem Lett, 2012).

Data set [1] has as its target Histamine H3 receptor (Mus musculus, UniProt P58406). Briefly: Displacement of [3H]-N-alpha-methylhistamine from mouse recombinant histamine H3 receptor after 30 mins by scintillation counting. A general note: In a radioligand displacement assay an active substance lowers the binding of a labelled ligand.
Data set [2] deals with Histamine H3 receptor (Homo sapiens, UniProt Q9Y5N1). Put plainly: Displacement of [3H]-N-alpha-methylhistamine from human recombinant histamine H3 receptor after 30 mins by scintillation counting.
Histamine H3 receptor (Homo sapiens, UniProt Q9Y5N1), sequence (Q9Y5N1 whole entry): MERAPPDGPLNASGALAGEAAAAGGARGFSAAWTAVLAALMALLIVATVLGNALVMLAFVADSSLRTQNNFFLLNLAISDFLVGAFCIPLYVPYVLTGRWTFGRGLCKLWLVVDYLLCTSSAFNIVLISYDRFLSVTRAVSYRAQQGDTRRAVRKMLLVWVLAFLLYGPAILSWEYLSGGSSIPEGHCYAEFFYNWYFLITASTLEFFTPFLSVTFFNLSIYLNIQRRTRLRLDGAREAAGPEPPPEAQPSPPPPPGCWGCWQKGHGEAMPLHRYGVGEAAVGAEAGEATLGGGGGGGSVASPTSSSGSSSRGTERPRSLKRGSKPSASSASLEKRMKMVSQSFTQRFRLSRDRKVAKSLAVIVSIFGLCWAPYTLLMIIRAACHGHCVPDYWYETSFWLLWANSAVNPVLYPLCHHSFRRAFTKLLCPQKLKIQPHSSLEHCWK
Data set [3] deals with Mus musculus. Put plainly: Antihyperglycemic activity in po dosed STZ-induced type 2 diabetic model of ICR mouse assessed as reduction of HbA1c level administered qd for 12 days. In kind it is functional, organism-based. The gist of the method:
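STZ diet-induced obese type 2 diabetic mice were dosed orally once daily for 12 days at 10 and 30 mg/kg. The end point was change in glycated hemoglobin (HbA1c), compared with vehicle (0) controls.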

Data set [4] can be described thus: AUC (0 to 6 hrs) in rat at 10 mg/kg, po. In kind it is ADME, organism-based. More on the design: time < 6 hr, dose 10 mg/kg, route oral. Particulars: plasma.
Data set [5] deals with Mus musculus. Briefly: Ex vivo receptor occupancy of histamine H3 receptor in ICR mouse brain cortex using [3H]- N-alpha-Methylhistamine at 30 mg/kg, po after 30 mins by scintillation counting. The format is functional.
The target of the next data set is hERG (KCNH2) (Homo sapiens, UniProt Q12809). Briefly: Inhibition of human ERG at 10 uM by high-throughput rubidium efflux assay.
hERG (KCNH2), sequence (Q12809 whole entry): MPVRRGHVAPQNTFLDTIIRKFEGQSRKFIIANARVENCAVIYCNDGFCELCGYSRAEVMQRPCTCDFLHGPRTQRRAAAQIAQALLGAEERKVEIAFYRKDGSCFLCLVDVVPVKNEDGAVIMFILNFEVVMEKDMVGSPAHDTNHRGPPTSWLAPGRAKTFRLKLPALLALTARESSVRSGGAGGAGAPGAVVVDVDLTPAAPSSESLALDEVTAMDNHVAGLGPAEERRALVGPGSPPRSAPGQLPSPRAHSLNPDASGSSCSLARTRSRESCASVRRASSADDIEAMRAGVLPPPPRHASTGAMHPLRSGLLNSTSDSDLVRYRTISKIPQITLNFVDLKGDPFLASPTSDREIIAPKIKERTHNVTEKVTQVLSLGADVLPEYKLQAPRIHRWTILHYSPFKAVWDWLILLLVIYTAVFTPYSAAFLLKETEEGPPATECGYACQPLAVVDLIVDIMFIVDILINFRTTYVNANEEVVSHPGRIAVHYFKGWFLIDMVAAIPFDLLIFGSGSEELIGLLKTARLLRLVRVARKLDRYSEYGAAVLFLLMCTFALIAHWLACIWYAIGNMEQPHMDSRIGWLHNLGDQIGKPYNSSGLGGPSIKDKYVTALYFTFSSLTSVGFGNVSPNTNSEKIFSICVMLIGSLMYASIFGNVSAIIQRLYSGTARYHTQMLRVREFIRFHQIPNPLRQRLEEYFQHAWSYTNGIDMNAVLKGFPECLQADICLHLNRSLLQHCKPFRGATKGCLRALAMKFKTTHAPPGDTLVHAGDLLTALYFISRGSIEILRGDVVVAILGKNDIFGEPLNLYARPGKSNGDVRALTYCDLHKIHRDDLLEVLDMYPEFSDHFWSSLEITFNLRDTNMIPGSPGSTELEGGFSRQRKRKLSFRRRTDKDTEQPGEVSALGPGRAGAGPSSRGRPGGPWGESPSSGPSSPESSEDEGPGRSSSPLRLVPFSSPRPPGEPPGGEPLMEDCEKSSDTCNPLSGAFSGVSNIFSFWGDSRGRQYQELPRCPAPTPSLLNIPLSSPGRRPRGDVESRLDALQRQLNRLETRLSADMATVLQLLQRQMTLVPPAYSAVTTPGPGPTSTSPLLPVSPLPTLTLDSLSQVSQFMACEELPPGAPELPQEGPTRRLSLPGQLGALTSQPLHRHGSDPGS
The nature of data set [6]: Cmax in ICR mouse plasma at 30 mg/kg, po after 4 hrs. In kind it is ADME, organism-based. Also on record: dose 30 mg/kg, route oral. In a few lines:
(§1)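 ICR mice were given a single 30 mg/kg oral dose. Total brain and plasma concentrations were measured 4 h later, and the brain/plasma ratio was taken from these levels.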

Data set [7] in a line: Ratio of drug level in brain to plasma in ICR mouse. The format is ADME. To be noted: read-out: BPR. In a few lines: as §1
Data set [8] is described as follows: Drug level in ICR mouse brain at 30 mg/kg, po after 4 hrs. Also on record: dose 30 mg/kg, route oral. Particulars: read-out: Drug uptake. The format is ADME, organism-based. The gist of the method: as §1
Data set [9] has as its target T1, Cytochrome P450 2D6 (Homo sapiens, UniProt P10635). Briefly: Inhibition of CYP2D6 under co-incubation conditions. In kind it is ADME. To be noted: read-out: INH.
The target of data set [10] is T2, Cytochrome P450 3A4 (Homo sapiens, UniProt P08684). Briefly: Inhibition of CYP3A4 under co-incubation conditions. Particulars: read-out: INH. The format is ADME.
T2 sequence (P08684 whole entry): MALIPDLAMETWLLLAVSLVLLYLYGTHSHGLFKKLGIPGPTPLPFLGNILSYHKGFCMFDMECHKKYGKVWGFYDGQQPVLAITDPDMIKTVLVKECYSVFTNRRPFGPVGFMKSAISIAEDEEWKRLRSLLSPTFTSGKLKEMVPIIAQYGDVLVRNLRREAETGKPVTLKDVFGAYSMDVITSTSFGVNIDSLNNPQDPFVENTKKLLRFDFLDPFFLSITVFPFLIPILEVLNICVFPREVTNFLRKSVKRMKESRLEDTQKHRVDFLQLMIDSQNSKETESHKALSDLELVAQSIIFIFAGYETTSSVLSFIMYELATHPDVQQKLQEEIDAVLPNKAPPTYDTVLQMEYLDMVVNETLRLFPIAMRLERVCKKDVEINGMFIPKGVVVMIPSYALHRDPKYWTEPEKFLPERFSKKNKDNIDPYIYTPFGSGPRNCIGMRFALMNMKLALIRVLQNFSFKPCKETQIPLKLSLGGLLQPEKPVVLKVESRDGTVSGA
For data set [11], the target named is T3, Cytochrome P450 2C9 (Homo sapiens, UniProt P11712). Briefly: Inhibition of CYP2C9 under co-incubation conditions. To be noted: read-out: INH. The format is ADME.
T3 sequence (P11712 whole entry): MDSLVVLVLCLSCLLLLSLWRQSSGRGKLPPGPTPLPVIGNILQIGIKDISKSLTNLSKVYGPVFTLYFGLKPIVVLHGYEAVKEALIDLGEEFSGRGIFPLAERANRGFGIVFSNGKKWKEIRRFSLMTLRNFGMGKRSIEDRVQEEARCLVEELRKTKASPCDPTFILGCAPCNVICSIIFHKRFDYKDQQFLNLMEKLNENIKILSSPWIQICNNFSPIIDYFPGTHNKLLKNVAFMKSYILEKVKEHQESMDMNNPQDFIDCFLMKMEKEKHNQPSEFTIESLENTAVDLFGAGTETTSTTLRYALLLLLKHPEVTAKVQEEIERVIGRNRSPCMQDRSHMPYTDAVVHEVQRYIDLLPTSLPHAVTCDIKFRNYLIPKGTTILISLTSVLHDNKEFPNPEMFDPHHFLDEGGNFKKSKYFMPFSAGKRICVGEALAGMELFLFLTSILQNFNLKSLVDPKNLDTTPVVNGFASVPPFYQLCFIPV
In data set [12] the target is T2, Cytochrome P450 3A4. Briefly: Inhibition of CYP3A4 under preincubation conditions. The format is ADME. Particulars: read-out: INH.
Data set [13] has as its target T3, Cytochrome P450 2C9. Put plainly: Inhibition of CYP2C9 under preincubation conditions. Particulars: read-out: INH. The format is ADME.
For data set [14], the target named is T1, Cytochrome P450 2D6. Put plainly: Inhibition of CYP2D6 under preincubation conditions. In kind it is ADME.
In data set [15] the test system is Mus musculus. Put plainly: Antihyperglycemic activity in STZ-induced type 2 diabetic model of ICR mouse assessed as reduction of non-fasting blood glucose level at 30 mg/kg, po qd for 2 days. The format is functional. In a few lines: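 Streptozotocin-diabetic ICR mice (STZ 80 mg/kg ip; blood glucose 250–500 mg/dL) received oral dosing at 30 mg/kg once daily. Non-fasting glucose was read daily before each dose. Data are mean ± SEM, n = 12/group, compared with vehicle (0) controls.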

T1 sequence (P10635 whole entry): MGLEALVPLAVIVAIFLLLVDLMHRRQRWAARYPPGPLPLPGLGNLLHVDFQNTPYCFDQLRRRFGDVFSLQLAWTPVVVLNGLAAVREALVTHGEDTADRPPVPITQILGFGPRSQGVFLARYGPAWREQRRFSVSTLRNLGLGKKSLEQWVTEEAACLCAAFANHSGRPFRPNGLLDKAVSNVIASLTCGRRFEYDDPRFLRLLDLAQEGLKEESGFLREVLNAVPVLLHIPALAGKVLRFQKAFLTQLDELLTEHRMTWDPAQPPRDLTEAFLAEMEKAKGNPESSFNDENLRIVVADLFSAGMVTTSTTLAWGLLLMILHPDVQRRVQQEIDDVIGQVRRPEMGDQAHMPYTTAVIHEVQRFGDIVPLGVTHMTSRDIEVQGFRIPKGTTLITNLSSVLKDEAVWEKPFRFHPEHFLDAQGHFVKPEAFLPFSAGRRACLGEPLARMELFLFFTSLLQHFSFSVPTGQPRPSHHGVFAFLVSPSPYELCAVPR
Histamine H3 receptor (Mus musculus, UniProt P58406), sequence (P58406 whole entry): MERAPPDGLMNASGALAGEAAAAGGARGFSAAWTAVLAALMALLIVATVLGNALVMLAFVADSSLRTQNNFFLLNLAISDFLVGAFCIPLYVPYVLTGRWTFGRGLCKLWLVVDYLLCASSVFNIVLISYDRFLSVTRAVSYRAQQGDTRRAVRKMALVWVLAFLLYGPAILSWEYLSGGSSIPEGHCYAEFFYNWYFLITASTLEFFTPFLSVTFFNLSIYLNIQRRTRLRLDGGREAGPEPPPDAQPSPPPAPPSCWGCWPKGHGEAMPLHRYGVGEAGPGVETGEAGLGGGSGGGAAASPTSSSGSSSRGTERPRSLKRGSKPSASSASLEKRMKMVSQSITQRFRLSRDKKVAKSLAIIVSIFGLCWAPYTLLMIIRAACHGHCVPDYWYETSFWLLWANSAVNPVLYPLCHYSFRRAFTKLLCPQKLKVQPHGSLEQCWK

For `O=C(Nc1nnc(N2CCC(N3CCCCC3)CC2)s1)NC1CCCC1`, the Ki at Histamine H3 receptor [1] worked out at 47 nM.

For the compound `COC1CCCN(c2nnc(N3CCC(N4CCCCC4)CC3)s2)C1` (stereo unspecified), the Ki at Histamine H3 receptor [1] came out at 46 nM; on Histamine H3 receptor [2] it was 37 nM.

`c1ccc(C2CN(c3nnc(N4CCC(N5CCCCC5)CC4)s3)CCO2)nc1` (stereo in doubt; 5t): the Ki was 67 nM at Histamine H3 receptor [1] and 34 nM at Histamine H3 receptor [2].

For the compound `c1ccc(C2CN(c3nnc(N4CCC(N5CCCCC5)CC4)s3)CCO2)nc1` (stereo in doubt; 5r), the Ki at Histamine H3 receptor [1] was 11 nM; at Histamine H3 receptor [2] it was 5 nM.

Take `C1=C(c2ncccn2)CN(c2nnc(N3CCC(N4CCCCC4)CC3)s2)CC1`: the Ki at Histamine H3 receptor [1] amounted to 44 nM; on Histamine H3 receptor [2], 14 nM.

`c1ccc(C2CCCN(c3nnc(N4CCC(N5CCCCC5)CC4)s3)C2)cc1` (stereo unspecified): the Ki worked out at 110 nM at Histamine H3 receptor [1] and 75 nM on Histamine H3 receptor [2].

For the compound `c1ccc(C2CN(c3nnc(N4CCC(N5CCCCC5)CC4)s3)CCO2)nc1` (single isomer, unassigned; enantiomer 2) [listing 1 of 2 here], the Activity result in the data set on Mus musculus [3] is “Dose-dependent effect”.

Consider `C1=C(c2ccccn2)CN(c2nnc(N3CCC(N4CCCCC4)CC3)s2)CC1`, for which the values for the inhibition constant Ki on Histamine H3 receptor [1] and on Histamine H3 receptor [2] were 49 nM and 12 nM, respectively.

As to `COC1(c2ccccn2)CCCN(c2nnc(N3CCC(N4CCCCC4)CC3)s2)C1` (stereo unspecified), the Ki on Histamine H3 receptor [1] turned out to be 54 nM; at Histamine H3 receptor [2], 11 nM.

On to `OC1CCCN(c2nnc(N3CCC(N4CCCCC4)CC3)s2)C1` (stereo unspecified), for which the inhibition constant (Ki) on Histamine H3 receptor [1] came to 68 nM; at Histamine H3 receptor [2] it was 46 nM.

The compound `CC1CN(c2nnc(N3CCC(N4CCCCC4)CC3)s2)CC(C)O1` (stereo unspecified) came in with an AUC(0-t) at 6 h in [4] of 4320 ng·h/mL. For the same compound, the results for the inhibition constant Ki at Histamine H3 receptor [1] and on Histamine H3 receptor [2] were 35 nM and 53 nM, respectively.

In the case of `c1ccc(C2CN(c3nnc(N4CCC(N5CCCCC5)CC4)s3)CCO2)nc1` (single isomer, unassigned; enantiomer 2) [listing 2 of 2 here], the Activity was 74% with Mus musculus [5] and 104.5 mg/dL with Mus musculus [15]. The same compound returned an inhibition at 10 µM at hERG (KCNH2) of 26%. The Ki was determined as 4 nM on Histamine H3 receptor [1] and 3 nM at Histamine H3 receptor [2]. The same compound returned a Cmax in data set [6] of 1500 ng/mL. Further, the Kp in data set [7] was found to be 0.016. The concentration at 4 h in data set [8] worked out at 24 ng/g. Besides, the IC50 on Cytochrome P450 2D6 [9], on Cytochrome P450 3A4 [10], at Cytochrome P450 2C9 [11], at Cytochrome P450 3A4 [12] and at Cytochrome P450 2C9 [13] was above 20000 nM in each case. The compound also displayed an INH on Cytochrome P450 2D6 [14] above 20 µM.

Turning to `FC1CCCN(c2nnc(N3CCC(N4CCCCC4)CC3)s2)C1` (stereo unspecified), the figures for the Ki at Histamine H3 receptor [1] and on Histamine H3 receptor [2] were 56 nM and 66 nM, respectively.

As to `FC1(F)CCN(c2nnc(N3CCC(N4CCCCC4)CC3)s2)C1`, the AUC(0-t) at 6 h in data set [4] stood at 545 ng·h/mL. The Ki on Histamine H3 receptor [1] and at Histamine H3 receptor [2] was 61 nM in each case.

On to `OC1(c2ccccn2)CCCN(c2nnc(N3CCC(N4CCCCC4)CC3)s2)C1` (stereo unspecified), for which the Ki at Histamine H3 receptor [1] was determined as 55 nM; on Histamine H3 receptor [2], 53 nM.

As for `C1=C(c2ccccn2)CCCN1c1nnc(N2CCC(N3CCCCC3)CC2)s1`, the Activity in the data set with Mus musculus [5] is on record as 85%. At hERG (KCNH2), this compound showed an inhibition at 10 µM of 54%. Moreover, the Ki on Histamine H3 receptor [1] was 5 nM; at Histamine H3 receptor [2], 3 nM. The compound also came in with a Cmax in [6] of 1470 ng/mL. Moreover, the concentration at 4 h in [8] was 1040 ng/g. Besides, the IC50 at Cytochrome P450 2D6 [9], on Cytochrome P450 3A4 [10], at Cytochrome P450 2C9 [11], at Cytochrome P450 3A4 [12] and at Cytochrome P450 2C9 [13] was above 20000 nM in each case. In addition, the INH on Cytochrome P450 2D6 [14] was above 20 µM.

In the case of `c1cnc(C2CN(c3nnc(N4CCC(N5CCCCC5)CC4)s3)CCO2)cn1` (stereo unspecified), the Ki on Histamine H3 receptor [1] was found to be 16 nM; on Histamine H3 receptor [2], 8 nM.

In the case of `O=C1N(c2nnc(N3CCC(N4CCCCC4)CC3)s2)CCN1C1CCCC1`, the Ki at Histamine H3 receptor [1] was 53 nM; at Histamine H3 receptor [2], 34 nM.

With `O=C1CCCCN1c1nnc(N2CCC(N3CCCCC3)CC2)s1`, the inhibitory constant (Ki) on Histamine H3 receptor [1] and at Histamine H3 receptor [2] was 120 nM each time.

`O=C1N(c2ccccc2)CCCN1c1nnc(N2CCC(N3CCCCC3)CC2)s1`: the figures for the Ki on Histamine H3 receptor [1] and at Histamine H3 receptor [2] were 32 nM and 30 nM, respectively.

Consider `OC1(c2ncccn2)CCCN(c2nnc(N3CCC(N4CCCCC4)CC3)s2)C1` (stereo unspecified), for which the inhibitory constant (Ki) on Histamine H3 receptor [1] was found to be 77 nM; on Histamine H3 receptor [2], 67 nM.

As to `FC1(c2ccccn2)CCCN(c2nnc(N3CCC(N4CCCCC4)CC3)s2)C1` (stereo unspecified), the Activity amounted to 92% with Mus musculus [5] and 67.91 mg/dL in the data set on Mus musculus [15]. At hERG (KCNH2), the inhibition at 10 µM amounted to 16%. Also, the inhibitory constant (Ki) at Histamine H3 receptor [1] was 7 nM; on Histamine H3 receptor [2] it was 4 nM. The Cmax in [6] was determined as 2970 ng/mL. Moreover, in data set [7], the Kp stood at 0.227. In addition, the concentration at 4 h in [8] was 674 ng/g. Further, the IC50 at Cytochrome P450 2D6 [9], at Cytochrome P450 3A4 [10], at Cytochrome P450 2C9 [11], on Cytochrome P450 3A4 [12] and on Cytochrome P450 2C9 [13] was above 20000 nM in each case. On Cytochrome P450 2D6 [14], this compound registered an INH above 20 µM.

For the compound `FC1(F)CCN(c2nnc(N3CCC(N4CCCCC4)CC3)s2)CC1`, the AUC(0-t) at 6 h in data set [4] turned out to be 2490 ng·h/mL. Moreover, the Ki at Histamine H3 receptor [1] was found to be 18 nM; at Histamine H3 receptor [2], 15 nM.
